# TAAR1 agonist = human TAAR1 agonists, primary screen, Fluo-8 calcium fluorescence, CHO RD-HGA16 cells; vehicle wells 0%, saturating PEA agonist 100%; 0.99% of 360,000 active; activation, % at 3 µM;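 active = activation above the mean activation of all test compounds in the run plus 3 SD, cut at about 38% in these data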
#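 Test system: RD-HGA16 (CHO) cells co-expressing Gα16 and hTAAR1; dosing: one-point dosing at 3 µM (nominal); timing: 17-24 h seeding, 75 min 37 °C dye, 30 min RT; signal: kinetic Fluo-8 calcium fluorescence; read-out basis: % activation relative to PEA EC100 response; controls: DMSO and PEA EC100; replicates: n 1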
# CHO parental Ca = ATP-evoked calcium signal inhibitors, parental CHO, primary screen, counter-screen for OX1R antagonist project, cell-based, fluorescence, Fluo-8 calcium dye | parental CHO-K1, ATP-induced calcium, Fluo-8 fluorescence | inhibition, % at 5.6 µM | 0.63% of 330,000 active | AID 463079, 2010;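 active = inhibition above that plate's mean sample inhibition plus 3 SD, cut at about 26% in these data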;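 note: 0% = ATP-challenged DMSO wells and 100% = DMSO wells without ATP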
#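 Measured by: calcium-sensitive Fluo-8 fluorescence / Test system: CHO parental line / Controls: ATP-challenged DMSO wells low, unchallenged DMSO wells high / Measure: % inhibition / Compound: single nominal dose of 5.6 µM per compound / Replicates: single well per compound, no replicates / Reagent: ATP as calcium-mobilizing challenge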
# GPR7 antag = GPR7 receptor antagonists, primary screen, cell-based, fluorescence, single concentration; Neuropeptides B/W receptor type 1 (Homo sapiens), P48145; GPR7-expressing cells, fluorescence antagonist assay; inhibition, % at 4.4 µM; 1.1% of 290,000 active; AID 1861, 2009; in the data active = inhibition above about 16%, passing the limit was not always enough;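 note: cells stimulated with the agonist NPW; 0% = agonist with vehicle and 100% = vehicle without agonist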
# Target sequence (P48145 whole entry, looked up): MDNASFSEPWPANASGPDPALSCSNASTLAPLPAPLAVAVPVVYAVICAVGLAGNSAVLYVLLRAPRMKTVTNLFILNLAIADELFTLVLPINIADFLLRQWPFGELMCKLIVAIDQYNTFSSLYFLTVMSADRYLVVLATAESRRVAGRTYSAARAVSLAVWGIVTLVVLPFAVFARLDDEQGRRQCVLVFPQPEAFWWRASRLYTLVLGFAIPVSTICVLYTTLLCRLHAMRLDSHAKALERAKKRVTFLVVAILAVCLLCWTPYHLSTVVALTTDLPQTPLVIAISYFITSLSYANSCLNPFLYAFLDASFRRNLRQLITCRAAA
# TAAR1 antagonist = human TAAR1 antagonists, primary screen, Fluo-8 calcium fluorescence, CHO RD-HGA16 cells; inhibition, % at 3 µM; antagonist; 1.5% of 360,000 active; AID 624466, 2012; Trace amine-associated receptor 1 (Homo sapiens), Q96RJ0;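 active = inhibition above a per-plate cutoff, the mean inhibition of test compounds on that plate plus 3 SD, cut at about 49% in these data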;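 note: 0% = DMSO plus EC80 beta-PEA response and 100% = DMSO alone without agonist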
#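 Test system: RD-HGA16 CHO cells with stable hTAAR1 and Gα16 / Probe or stimulus: EC80 β-phenethylamine stimulus / Times: seeding 17-24 h prior, 75-min 37 °C, 30-min RT dye loading / Detection: Fluo-8 calcium-sensitive fluorescence / Read-out basis: % inhibition scaled between DMSO and EC80 PEA controls / Repeats: singlicate, one well per test compound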
# OX1R antag-1 = OX1R (HCRTR1) antagonists, primary screen, fluorescence, CHO/OX1R cells, Fluo-8 calcium, orexin A | Orexin/Hypocretin receptor type 1 (Homo sapiens), O43613 | Fluo-8 calcium fluorescence | inhibition, % at 5 µM | 0.43% of 330,000 active | AID 434989, 2010;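 active = inhibition above its plate's threshold, mean inhibition of all tested compounds on the plate plus 3 SD, cut at about 37% in these data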;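 note: 0% = orexin A challenge wells and 100% = SB-334867-A antagonist wells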
# OX1R antag-2 = antagonists of human orexin 1 receptor (OX1R); inhibition, % at 6.6 µM; 1.8% of 330,000 active; AID 485270, 2010; OX1R-expressing cells, FRET antagonist read-out; Orexin/Hypocretin receptor type 1 (Homo sapiens), O43613; in the data active = inhibition mostly above about 38%, no sharp cut-off; inactive = mostly below about 40%;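 note: 0% = agonist challenge alone and 100% = reference antagonist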
# OX1R Fluo8 conf = OX1R (HCRTR1) antagonists, confirmation, fluorescence, CHO/OX1R cells, Fluo-8 calcium, orexin A | 38% of 1,100 active | shares compounds with OX1R antag-1 | inhibition, % at 5 µM | AID 492963, 2010 | orexin A calcium Fluo-8 fluorescence; in the data active = inhibition above about 29%;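 note: 0% = agonist challenge alone and 100% = reference antagonist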
# CHO Ca triplic = ATP-evoked calcium inhibition in parental CHO, counter-screen for OX1R antagonist project, cell-based, fluorescence, CHO-K1, triplicate; shares compounds with OX1R antag-1; ATP-induced calcium, Fluo-8 fluorescence; inhibition, % at 5.6 µM; 9.3% of 1,100 active;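 active = inhibition above a per-plate limit, the mean inhibition of that plate's test compounds plus 3 SD, cut at about 25% in these data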;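 note: 0% = ATP challenge with DMSO and 100% = DMSO without ATP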
# OX1R HTRF confirm = OX1R (HCRTR1) antagonists, confirmation, cell-based, HTRF; AID 492964, 2010; 49% of 1,800 active; OX1R-expressing cells, HTRF antagonist assay; inhibition, % at 6.6 µM; shares compounds with OX1R antag-2; in the data active = inhibition above about 55%;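 note: CHO cells expressing OX1R stimulated with orexin A at about EC80; 0% = agonist challenge alone and 100% = reference antagonist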
# CHO-K1 HTRF = signal inhibition in parental CHO-K1 cells, counter-screen for OX1R antagonist project, cell-based, HTRF. 48% of 1,800 active. shares compounds with OX1R antag-2. inhibition, % at 6.6 µM. HTRF counterscreen; in the data active = inhibition above about 17%;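 note: 0% = agonist challenge with vehicle and 100% = vehicle alone without agonist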
# An asterisk follows results filed as active; . = no result given. Compounds with a hit are over-represented: about 4.6% of the library has one in this group of screens.
SMILES,TAAR1 agonist,CHO parental Ca,GPR7 antag,TAAR1 antagonist,OX1R antag-1,OX1R antag-2,OX1R Fluo8 conf,CHO Ca triplic,OX1R HTRF confirm,CHO-K1 HTRF
CN(C(=O)Cn1cnc2ccccc2c1=O)C1CCS(=O)(=O)C1 (configuration not stated),0,9,.,-17,2,16,.,.,.,.
COc1ccccc1N1CC(C(=O)Nc2nnc(SC)s2)CC1=O (configuration not stated),1,-13,-13,-12,-20,15,.,.,.,.
CC(=O)NC(Cc1c[nH]c2ccccc12)C(=O)N/N=C/c1ccccc1 (configuration not stated),6,2,-11,-12,64*,73*,36*,-1,72*,0
Cc1ccc(C(=O)Nc2ccc(Br)c(C(F)(F)F)c2)cc1,4,-3,-6,13,29,51*,6,4,34,12
CCOC(=O)C1=C(COC(=O)c2cc(Br)c(Br)s2)NC(=O)NC1C (configuration not stated),7,-23,.,36,32,49*,19,-8,31,7
CC(=O)c1ccc(N2CCN(C(=S)Nc3cc(C)ccc3C)CC2)cc1,7,-4,-4,-2,-6,-2,.,.,.,.
COc1ccccc1N1CCN(c2cc(C)nc3nc(C)nn23)CC1,1,-10,-4,-16,36,6,-3,-4,.,.
CCOc1ccccc1C(=O)NCCNC(=O)c1ccccc1OCC,3,-5,.,9,65*,80*,77*,-14,52,10
Cc1cc(Cl)ccc1OCCCC(=O)NCCN1C(=O)S/C(=C\c2cccnc2)C1=O,8,-25,-11,9,94*,114*,94*,-6,91*,10
COC(=O)\C(C(C)=O)=C(/C=C/C=C/C=C/N(C)C)N(C)C,2,-18,-13,6,-19,25,.,.,.,.
CC(CCc1ccccn1)C(=O)c1ccccc1 (configuration not stated),1,.,.,11,.,.,.,.,.,.
NC(c1csc(NC(=O)Nc2ccccc2)n1)C1CCCCC1 (configuration not stated),24,.,.,1,.,.,.,.,.,.
CC(C)(C)OC(=O)NCCCC[C@H](NC(=O)c1nc[nH]c1C(=O)N1CCN(c2ccccc2)CC1)C(=O)OC(C)(C)C,15,-21,.,33,-34,-1,.,.,.,.
Cc1ccc2nc(SCC(=O)c3c(C)[nH]c4ccccc34)[nH]c2c1,9,-11,-3,28,32,89*,29*,-5,78*,-1
COc1cccc(C(=O)Nc2ccc(-c3nnc(-c4ccco4)o3)cc2)c1,13,-24,-6,47,33,77*,34*,-6,71*,20*
Cc1noc(C)c1S(=O)(=O)Nc1ccc(C(=O)NCCc2ccccc2)cc1,0,-1,-6,4,-21,29,.,.,.,.
O=c1cc(-c2ccsc2)oc2ccc(-c3ccc4cc[nH]c4c3)cc12,14,4,.,44,72*,63*,37*,-10,75*,-7
Cc1cccc(OCCn2nc(C(=O)O)c3ccccc3c2=O)c1,16,-17,-9,10,-24,31,.,.,.,.
O=C1CCCc2ccccc2N1Cc1ccc(Cl)cc1Cl,28,-5,-4,19,-11,13,.,.,.,.

# Screening results (PubChem BioAssay)
